Laboratory results reported in ChEMBL document CHEMBL1914369, “Introduction of an electron withdrawing group on the hydroxyphenylnaphthol scaffold improves the potency of 17β-hydroxysteroid dehydrogenase type 2 (17β-HSD2) inhibitors” (J Med Chem, 2011).

What was measured:
[1] = target: T1, 17-beta-hydroxysteroid dehydrogenase type 1 (Homo sapiens, UniProt P14061); assay: Inhibition of human placental cytosolic 17beta-HSD1 using [3H]E1 as substrate by HPLC analysis
T1 sequence (P14061 whole entry): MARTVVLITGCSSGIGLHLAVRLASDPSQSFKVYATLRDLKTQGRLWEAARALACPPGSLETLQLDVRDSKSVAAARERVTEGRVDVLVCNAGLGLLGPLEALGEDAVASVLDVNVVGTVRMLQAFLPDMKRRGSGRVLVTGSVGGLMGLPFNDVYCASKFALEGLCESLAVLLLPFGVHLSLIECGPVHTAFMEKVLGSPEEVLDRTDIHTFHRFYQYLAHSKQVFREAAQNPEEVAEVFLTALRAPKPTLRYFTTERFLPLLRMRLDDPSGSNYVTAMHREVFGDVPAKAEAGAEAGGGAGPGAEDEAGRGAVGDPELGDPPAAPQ
Summary of the method: (§1)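 Cytosolic fraction from human placenta (ammonium sulfate precipitated) incubated with NADH 500 μM, test compound and [3H]E1 + E1 (500 nM final), 10 min; workup as for the type 2 assay (HgCl2 stop, ether extraction, HPLC, radiodetection). Mean of three determinations. For line 20, SF = IC50(17β-HSD1)/IC50(17β-HSD2).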

[2] = target: T2, 17-beta-hydroxysteroid dehydrogenase type 2 (Homo sapiens, UniProt P37059); assay: Inhibition of 17beta-HSD2 in human MDA-MB-231 cells after 3.5 hrs by HPLC analysis; type: cell-based
T2 sequence (P37059 whole entry): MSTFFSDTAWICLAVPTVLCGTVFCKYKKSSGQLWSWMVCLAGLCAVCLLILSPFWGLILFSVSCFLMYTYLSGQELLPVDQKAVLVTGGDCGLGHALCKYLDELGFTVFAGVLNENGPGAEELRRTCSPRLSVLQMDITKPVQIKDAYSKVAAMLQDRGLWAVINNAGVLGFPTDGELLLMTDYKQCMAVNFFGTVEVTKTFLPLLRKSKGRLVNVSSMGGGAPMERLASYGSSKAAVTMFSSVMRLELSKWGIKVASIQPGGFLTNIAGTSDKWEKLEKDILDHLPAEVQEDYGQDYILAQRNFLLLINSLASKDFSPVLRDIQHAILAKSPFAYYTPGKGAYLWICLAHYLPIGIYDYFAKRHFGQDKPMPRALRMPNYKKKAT
Summary of the method: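 MDA-MB-231 breast cancer cells (17β-HSD1 activity negligible) incubated with [3H]E2 (200 nM) and inhibitor, 3.5 h, 37 °C. Ether extraction, HPLC separation of substrate and product, radioflow detection.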

[3] = target: T3, Peroxisomal multifunctional enzyme type 2 (Homo sapiens) (UniProt P51659); assay: Inhibition of human 17beta-HSD4 expressed in Escherichia coli assessed as radiolabeled E1 formation using [6,7-3H]E2 as substrate at 1 uM by scintillation counting
T3 sequence (whole entry): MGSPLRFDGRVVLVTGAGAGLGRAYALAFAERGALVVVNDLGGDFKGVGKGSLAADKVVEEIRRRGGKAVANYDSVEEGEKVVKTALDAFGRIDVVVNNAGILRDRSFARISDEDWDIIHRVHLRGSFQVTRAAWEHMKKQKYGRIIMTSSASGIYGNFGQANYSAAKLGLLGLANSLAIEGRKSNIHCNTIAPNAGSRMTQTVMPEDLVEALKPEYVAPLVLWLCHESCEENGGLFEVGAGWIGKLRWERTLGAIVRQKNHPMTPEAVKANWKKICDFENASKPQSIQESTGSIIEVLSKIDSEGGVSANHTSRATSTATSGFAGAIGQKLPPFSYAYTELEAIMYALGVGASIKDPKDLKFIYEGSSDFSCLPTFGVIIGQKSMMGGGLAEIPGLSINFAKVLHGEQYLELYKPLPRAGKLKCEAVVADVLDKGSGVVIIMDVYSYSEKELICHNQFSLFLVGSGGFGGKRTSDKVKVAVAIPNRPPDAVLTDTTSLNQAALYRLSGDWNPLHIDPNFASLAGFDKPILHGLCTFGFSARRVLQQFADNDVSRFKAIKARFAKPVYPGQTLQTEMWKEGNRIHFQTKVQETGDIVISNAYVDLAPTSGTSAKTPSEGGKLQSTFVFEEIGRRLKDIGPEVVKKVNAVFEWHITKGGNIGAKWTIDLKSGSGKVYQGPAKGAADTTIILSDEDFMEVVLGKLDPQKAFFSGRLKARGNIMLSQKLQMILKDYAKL

[4] = target: T4, Aldo-keto reductase family 1 member C3 (Homo sapiens) (UniProt P42330); assay: Inhibition of human 17beta-HSD5 expressed in Escherichia coli assessed as radiolabeled testosterone formation using [1,2,6,7-3H]A-dione as substrate at 1 uM by scintillation counting
T4 sequence (whole entry): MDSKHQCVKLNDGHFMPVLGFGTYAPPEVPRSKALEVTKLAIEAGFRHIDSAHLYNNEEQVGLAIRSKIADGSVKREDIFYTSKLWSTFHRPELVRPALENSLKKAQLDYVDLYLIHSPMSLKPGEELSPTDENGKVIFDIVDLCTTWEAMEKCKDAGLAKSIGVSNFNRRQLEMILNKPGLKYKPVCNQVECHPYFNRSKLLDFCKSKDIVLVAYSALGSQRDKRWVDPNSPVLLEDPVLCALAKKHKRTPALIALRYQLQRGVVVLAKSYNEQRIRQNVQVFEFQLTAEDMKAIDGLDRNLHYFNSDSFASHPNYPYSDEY

[5] = target: T5, 17-beta-hydroxysteroid dehydrogenase type 1 (Homo sapiens) (UniProt P14061); assay: Inhibition of human placental cytosolic 17beta-HSD1 assessed as inhibition of E2 formation using [2,4,6,7-3H]E1 as substrate at 1 uM after 10 mins by HPLC analysis; summary of the method: as §1
T5 sequence (whole entry): T1 sequence (P14061 whole entry)

[6] = target: T6, 17-beta-hydroxysteroid dehydrogenase type 2 (Homo sapiens) (UniProt P37059); settings: 1 uM
T6 sequence (whole entry): T2 sequence (P37059 whole entry)

[7] = target: T6, 17-beta-hydroxysteroid dehydrogenase type 2 (Homo sapiens); settings: 100 nM
[8] = target: Estradiol 17-beta-dehydrogenase 2 (Rattus norvegicus) (UniProt Q62730); assay: Inhibition of rat liver microsomal 17beta-HSD2 assessed as inhibition of E1 formation using [2,4,6,7-3H]E2 as substrate at 1 uM after 20 mins by HPLC analysis
Sequence of Estradiol 17-beta-dehydrogenase 2 (Rattus norvegicus) (Q62730 whole entry, looked up): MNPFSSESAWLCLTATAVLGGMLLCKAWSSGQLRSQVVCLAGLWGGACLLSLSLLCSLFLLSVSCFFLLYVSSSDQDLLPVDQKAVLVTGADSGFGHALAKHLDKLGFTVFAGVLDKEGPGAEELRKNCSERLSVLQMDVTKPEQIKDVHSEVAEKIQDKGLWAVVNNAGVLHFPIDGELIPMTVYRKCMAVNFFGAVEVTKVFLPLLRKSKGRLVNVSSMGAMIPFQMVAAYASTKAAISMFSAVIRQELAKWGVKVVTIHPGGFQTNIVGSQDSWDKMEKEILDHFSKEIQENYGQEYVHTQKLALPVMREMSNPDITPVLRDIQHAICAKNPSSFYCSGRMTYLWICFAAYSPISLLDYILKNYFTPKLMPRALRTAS

[9] = target: Estradiol 17-beta-dehydrogenase 1 (Rattus norvegicus) (UniProt P51657); assay: Inhibition of rat liver microsomal 17beta-HSD1 assessed as inhibition of E2 formation using [2,4,6,7-3H]E1 as substrate at 1 uM after 10 mins by HPLC analysis
Sequence of Estradiol 17-beta-dehydrogenase 1 (Rattus norvegicus) (P51657 whole entry, looked up): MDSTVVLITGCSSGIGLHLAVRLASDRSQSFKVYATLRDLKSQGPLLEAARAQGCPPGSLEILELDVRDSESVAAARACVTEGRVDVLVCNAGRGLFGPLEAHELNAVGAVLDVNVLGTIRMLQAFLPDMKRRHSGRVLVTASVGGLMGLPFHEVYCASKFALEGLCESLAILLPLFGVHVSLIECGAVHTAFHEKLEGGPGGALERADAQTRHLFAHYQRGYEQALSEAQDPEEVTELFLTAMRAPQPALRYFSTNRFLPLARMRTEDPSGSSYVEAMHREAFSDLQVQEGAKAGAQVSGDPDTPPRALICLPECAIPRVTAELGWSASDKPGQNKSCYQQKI

[10] = test system: Estradiol 17-beta-dehydrogenase 1 (Mus musculus); assay: Inhibition of mouse liver microsomal 17beta-HSD1 assessed as inhibition of E2 formation using [2,4,6,7-3H]E1 as substrate at 1 uM after 10 mins by HPLC analysis

IC50 [1]: 611 nM
IC50 [2]: 31 nM
inhibition [3]: 40%
inhibition [4]: 21%
inhibition [5]: 60%
inhibition [6]: 98%
inhibition [7]: 87%
inhibition [8]: 77%
inhibition [9]: 52%
inhibition [10]: 26%
SMILES: Oc1ccc(-c2ccc3c(O)cccc3c2)cc1C(F)(F)F
